The source made the active and inactive calls. The rule behind the calls is not given here.
Legend:
D(4) dopamine receptor = biological target: T1, D(4) dopamine receptor (Homo sapiens, UniProt P21917); assay: Displacement of [3H]spiperone from human dopamine D4.4 receptor expressed in CHO cells; type: cell-based
T1 sequence (P21917 whole entry): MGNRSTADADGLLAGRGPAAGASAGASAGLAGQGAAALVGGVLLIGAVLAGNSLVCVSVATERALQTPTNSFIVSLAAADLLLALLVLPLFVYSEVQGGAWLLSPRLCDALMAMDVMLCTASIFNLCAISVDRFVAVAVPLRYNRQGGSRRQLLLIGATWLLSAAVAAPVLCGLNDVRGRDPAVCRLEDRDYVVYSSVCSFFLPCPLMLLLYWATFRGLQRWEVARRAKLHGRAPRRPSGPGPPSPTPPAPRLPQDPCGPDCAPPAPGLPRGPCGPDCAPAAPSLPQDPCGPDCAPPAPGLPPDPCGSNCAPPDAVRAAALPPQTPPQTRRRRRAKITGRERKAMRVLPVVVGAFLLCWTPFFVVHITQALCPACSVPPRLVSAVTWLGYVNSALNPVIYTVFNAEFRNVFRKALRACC
Procedure, shortened: (§1)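 Radioligand binding at human receptors, with Ki as the read-out. Ki is the mean (±SEM) of two to three experiments, each run in triplicate.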

D(2) dopamine receptor [1] = biological target: T2, D(2) dopamine receptor (Homo sapiens, UniProt P14416); assay: Antagonist activity at human dopamine D2L receptor expressed in HEK293 cells assessed inhibition of as quinpirole-induced Ca2+ influx by fluorescence analysis; type: functional, cell-based
Procedure, shortened: (§2)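 HEK293 cells stably expressing the relevant dopamine receptor were loaded with a fluorescent dye and preincubated with rising concentrations of test compound. Agonist was then added: SKF 38393 for D1, quinpirole for D2. Ca2+-induced fluorescence was read on a microplate reader.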

D(3) dopamine receptor = D(3) dopamine receptor (Homo sapiens, UniProt P35462); assay: Displacement of [3H]spiperone from human dopamine D3 receptor expressed in human HEK293 cells; type: cell-based; procedure, shortened: as §1
D(2) dopamine receptor [2] = biological target: T2, D(2) dopamine receptor; assay: Displacement of [3H]spiperone from human dopamine D2L receptor expressed in human HEK293 cells; type: cell-based; procedure, shortened: as §1
D(1A) dopamine receptor [3] = biological target: T3, D(1A) dopamine receptor (Homo sapiens, UniProt P21728); assay: Displacement of [3H]SCH23390 from human dopamine D1 receptor expressed in human HEK293 cells; type: cell-based; procedure, shortened: as §1
D(1B) dopamine receptor = D(1B) dopamine receptor (Homo sapiens, UniProt P21918); assay: Displacement of [3H]SCH23390 from human dopamine D5 receptor expressed in human HEK293 cells; type: cell-based; procedure, shortened: as §1
D(1A) dopamine receptor [4] = biological target: T3, D(1A) dopamine receptor; assay: Antagonist activity at human dopamine D1 receptor expressed in HEK293 cells assessed as inhibition of SKF38393-induced Ca2+ influx by fluorescence analysis; type: functional, cell-based; procedure, shortened: as §2

D(3) dopamine receptor, sequence (P35462 whole entry): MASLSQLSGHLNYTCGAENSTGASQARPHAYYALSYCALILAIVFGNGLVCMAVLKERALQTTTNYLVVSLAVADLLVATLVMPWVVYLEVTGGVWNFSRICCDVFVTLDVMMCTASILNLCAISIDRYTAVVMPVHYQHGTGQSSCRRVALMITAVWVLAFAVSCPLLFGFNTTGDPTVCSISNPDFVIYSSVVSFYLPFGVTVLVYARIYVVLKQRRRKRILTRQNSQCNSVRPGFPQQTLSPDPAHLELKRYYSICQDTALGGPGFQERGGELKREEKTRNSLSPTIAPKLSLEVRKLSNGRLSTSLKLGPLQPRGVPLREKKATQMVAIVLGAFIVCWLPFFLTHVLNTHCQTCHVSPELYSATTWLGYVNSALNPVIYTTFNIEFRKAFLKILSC
T3 sequence (P21728 whole entry): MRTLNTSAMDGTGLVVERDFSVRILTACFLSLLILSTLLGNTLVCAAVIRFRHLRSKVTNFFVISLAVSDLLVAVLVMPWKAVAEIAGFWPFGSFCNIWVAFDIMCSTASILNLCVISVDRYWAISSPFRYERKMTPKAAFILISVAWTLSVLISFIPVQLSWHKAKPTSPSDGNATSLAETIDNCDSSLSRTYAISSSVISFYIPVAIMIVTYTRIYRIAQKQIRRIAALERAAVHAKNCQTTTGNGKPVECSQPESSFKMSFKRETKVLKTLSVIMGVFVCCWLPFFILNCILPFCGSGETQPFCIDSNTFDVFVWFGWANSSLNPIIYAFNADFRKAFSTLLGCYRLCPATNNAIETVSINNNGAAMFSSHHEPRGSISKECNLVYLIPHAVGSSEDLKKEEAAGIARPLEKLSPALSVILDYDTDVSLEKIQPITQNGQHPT
D(1B) dopamine receptor, sequence (P21918 whole entry): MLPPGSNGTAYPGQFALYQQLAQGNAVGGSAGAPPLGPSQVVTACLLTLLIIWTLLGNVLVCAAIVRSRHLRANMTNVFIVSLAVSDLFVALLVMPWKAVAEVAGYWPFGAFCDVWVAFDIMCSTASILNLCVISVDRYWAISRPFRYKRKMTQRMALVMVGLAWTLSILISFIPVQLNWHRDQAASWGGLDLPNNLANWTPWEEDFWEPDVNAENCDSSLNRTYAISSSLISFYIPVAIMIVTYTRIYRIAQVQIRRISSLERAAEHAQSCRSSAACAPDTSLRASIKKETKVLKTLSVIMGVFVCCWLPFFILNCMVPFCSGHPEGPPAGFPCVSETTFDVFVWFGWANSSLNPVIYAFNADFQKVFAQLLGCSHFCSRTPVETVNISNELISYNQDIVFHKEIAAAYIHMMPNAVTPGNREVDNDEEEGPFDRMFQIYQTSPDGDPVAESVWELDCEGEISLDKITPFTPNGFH
T2 sequence (P14416 whole entry): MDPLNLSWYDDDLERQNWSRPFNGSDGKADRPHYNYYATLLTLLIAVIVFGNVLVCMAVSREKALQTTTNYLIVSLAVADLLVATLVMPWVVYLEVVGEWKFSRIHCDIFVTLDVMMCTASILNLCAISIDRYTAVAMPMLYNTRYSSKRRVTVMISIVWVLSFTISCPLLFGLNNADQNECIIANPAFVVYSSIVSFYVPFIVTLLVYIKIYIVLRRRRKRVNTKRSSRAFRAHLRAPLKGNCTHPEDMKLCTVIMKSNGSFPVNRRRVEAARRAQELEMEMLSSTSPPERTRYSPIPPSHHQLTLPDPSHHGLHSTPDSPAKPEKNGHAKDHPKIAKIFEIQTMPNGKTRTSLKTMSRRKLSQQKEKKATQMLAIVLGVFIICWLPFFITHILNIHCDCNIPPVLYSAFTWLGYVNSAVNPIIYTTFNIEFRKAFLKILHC

Compound	Ki (D(4) dopamine receptor) [nM]	inhibition (D(2) dopamine receptor [1])	Ki (D(3) dopamine receptor) [nM]	Ki (D(2) dopamine receptor [2]) [nM]	Ki (D(1A) dopamine receptor [3]) [nM]	Ki (D(1B) dopamine receptor) [nM]	inhibition (D(1A) dopamine receptor [4])
CN1CCc2ccccc2Cc2[nH]c3ccccc3c2C[C@H]1CO	4860	Active	4680	2920	114	91.4	Active
CN1CCc2ccccc2Cc2[nH]c3ccccc3c2C[C@@H]1CO	408	Active	681	268	10.3	11.4	Active
CN1CCc2ccccc2Cc2[nH]c3ccccc3c2CC1C(=O)O (racemic)	> 10000	Active	> 10000	> 10000	> 10000	657	Active
C[C@H]1Cc2c([nH]c3ccccc23)Cc2ccccc2CCN1C	64.1	Active	304	85.3	6.1	4.4	Active
C[C@@H]1Cc2c([nH]c3ccccc23)Cc2ccccc2CCN1C	> 10000	Active	> 10000	> 10000	640	389	Active

From ChEMBL document CHEMBL1949524, “Chiral indolo[3,2-f][3]benzazecine-type dopamine receptor antagonists: synthesis and activity of racemic and enantiopure derivatives” (J Med Chem, 2011)
